Most compounds without a hit are left out; they make up all but 2.1% or so of the library.
L929 necroptosis – blocks zVAD induced death of L929 cells; L929 zVAD necroptosis rescue, ATP luminescence, 24 h; with zVAD 60 µM; viability rescue, % at 10 µM; 0.38% of 220,000 active; AID 1377;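 active = activation, scaled between plate controls, above about 75%, limit read from the data; inactive = activation under that limit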;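 note: 0% = zVAD with DMSO and 100% = DMSO alone without zVAD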
TNF necrop inh – TNF-alpha cell death inhibition in Jurkat FADD-/- cells | Jurkat FADD-/- TNF necroptosis rescue, ATP luminescence, 24 h; 0 = TNF only, 100 = no-TNF cells | activation (protection from cell death), % at 10 µM | 0.068% of 220,000 active | AID 463075;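 active = activation, meaning protection from cell death, of at least 50% relative to plate controls; inactive = activation below 50%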;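 note: necroptosis triggered by 40 ng/mL TNF-alpha added together with compound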
Runt-SMMHC FRET – inhibitors of human RUNX1 Runt domain binding to CBFb-SMMHC. Cerulean-Runt/Venus-CBFb-SMMHC FRET ratio 530/480, 1 h. inhibition, % at 20 µM. 0.74% of 220,000 active;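 active = mean inhibition across duplicate retests at 20 µM reaching about 50%, limit read from the data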;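 note: 0% = DMSO wells and 100% = wells with excess untagged CBFb-SMMHC; inhibitors lower the FRET ratio by blocking Runt binding to CBFb-SMMHC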
RanGTP-Impb inh – disruptors of Ran-importin-beta complex formation – biochemical, FRET, CFP-Ran, YFP-importin-beta, homogeneous, primary screen | 1.1% of 300,000 active | inhibition, % (concentration not given with the values) | cell-free CFP-Ran/YFP-importin-beta FRET ratio;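 active = more than half of the replicate wells show a fall in the fluorescence ratio signal beyond about 16%, limit read from the data, passing the limit was not always enough; inconclusive = exactly half of the replicate wells pass the set limit; inactive = fewer than half of replicates pass the limit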;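 note: 0% = DMSO wells and 100% = Ran loaded with GDP instead of GTP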
Runt-CBFb FRET – blocks binding of human RUNX1 Runt domain to CBFb; Cerulean-Runt/Venus-CBFb FRET ratio 530/480, 1 h; inhibition, % at 20 µM; 0.46% of 220,000 active;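 active = inhibition over about 50% at 20 µM in the single-dose screen, limit read from the data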;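 note: 0% = DMSO wells and 100% = excess unlabeled CBFb competitor control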
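Assay system: Cerulean-tagged RUNX1 Runt domain (FRET donor) fusion protein / Amount: 100 nM each of Venus-CBFb and Cerulean-Runt domain / Medium: Tris buffer pH 7.5 with salts and BSA / Also added: Venus-CBFb 100 nM / Schedule: 1 h complex formation plus 1 h compound treatment, room temperature / Signal: FRET fluorescence / Read-out: loss of energy transfer signal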
Hck Nef HTS – human Hck-Nef kinase inhibition. 0.68% of 220,000 active. inhibition, % at 20 µM. Recombinant Hck-YEEI plus Nef, Z-Lyte FRET kinase assay. P08631;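 active = Hck-Nef kinase inhibition above about 50%, limit read from the data; inactive = inhibition below that limit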;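 note: 0% = DMSO with Hck plus Nef and 100% = Hck alone without Nef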
Target sequence (P08631 whole entry, looked up): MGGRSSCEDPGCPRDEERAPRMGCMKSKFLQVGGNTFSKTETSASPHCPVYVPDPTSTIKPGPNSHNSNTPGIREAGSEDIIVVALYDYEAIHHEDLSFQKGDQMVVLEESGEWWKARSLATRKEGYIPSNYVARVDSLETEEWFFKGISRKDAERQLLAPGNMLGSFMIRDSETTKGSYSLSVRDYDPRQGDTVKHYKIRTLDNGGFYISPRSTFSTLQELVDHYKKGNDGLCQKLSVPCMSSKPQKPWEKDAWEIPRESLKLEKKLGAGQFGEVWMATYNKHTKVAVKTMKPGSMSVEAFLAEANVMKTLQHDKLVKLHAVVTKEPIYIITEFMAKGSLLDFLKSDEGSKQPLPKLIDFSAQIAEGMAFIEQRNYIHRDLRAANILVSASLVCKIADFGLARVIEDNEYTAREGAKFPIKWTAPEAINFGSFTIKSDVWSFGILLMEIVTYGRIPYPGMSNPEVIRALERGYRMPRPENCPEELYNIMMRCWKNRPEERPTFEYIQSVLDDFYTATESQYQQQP
Hck Nef conf – Hck-Nef kinase inhibition, confirmation; shares compounds with Hck Nef HTS; Recombinant Hck-YEEI:Nef, Z-Lyte FRET kinase assay; calls only at 10 µM; 28% of 1,300 active; AID 463188;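 active = average inhibition of at least 50%, with Z-scores no higher than 3 in both the phospho-tyrosine peptide and fluorescence counterscreens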
Numbers without * were called inactive.

Results for O=C(CN1CC[n+]2c(-c3cccs3)csc21)c1ccc(-c2ccccc2)cc1 ?
L929 necroptosis: -0.2; TNF necrop inh: -1.2; Runt-SMMHC FRET: -3.6; RanGTP-Impb inh: 0.7; Runt-CBFb FRET: 2.8; Hck Nef HTS: 142.9*; Hck Nef conf: active

What do the screens show for `O=C(COC(=O)CCC(=O)c1cccs1)Nc1ccccc1[N+](=O)[O-]`?
L929 necroptosis: 1.8; TNF necrop inh: 0.4; Runt-SMMHC FRET: -0.1; RanGTP-Impb inh: -5.6; Runt-CBFb FRET: -1.9; Hck Nef HTS: 5.7

How did CC(=O)c1c(N2CCN(c3ccccc3)CC2)nc(=S)n(-c2ccccc2)c1C do in these assays?
L929 necroptosis: -0.1; TNF necrop inh: -4.3; Runt-SMMHC FRET: -37.7; RanGTP-Impb inh: 2.1; Runt-CBFb FRET: -0.6; Hck Nef HTS: 0.4

How did O=C(O)c1ccc(N/N=C2/CCCc3ccccc32)cc1 do in these assays?
L929 necroptosis: 1.0; TNF necrop inh: -4.6; Runt-SMMHC FRET: 1.6; RanGTP-Impb inh: 8.4; Runt-CBFb FRET: 1.6; Hck Nef HTS: -32.2

How did O=C(CCCN1C(=O)/C(=C/c2ccco2)SC1=S)Nc1cccc(C(=O)O)c1 do in these assays?
L929 necroptosis: -0.3; TNF necrop inh: 1.2; Runt-SMMHC FRET: -2.8; RanGTP-Impb inh: 1.7; Runt-CBFb FRET: 34.5; Hck Nef HTS: 81.7*; Hck Nef conf: inactive

What do the screens show for `CCN1CCN(c2cc(=O)n(C3CCCCC3)c(=O)[nH]2)CC1`?
L929 necroptosis: 0.9; TNF necrop inh: 0.1; Runt-SMMHC FRET: -0.2; RanGTP-Impb inh: inconclusive; Runt-CBFb FRET: 0.7; Hck Nef HTS: 5.7

How did COC(=O)C(Cc1ccc(O)cc1)NC(=O)C(CC(=O)OC(C)(C)C)NC(=O)OC(C)(C)C (stereo unspecified) do in these assays?
L929 necroptosis: 0.6; TNF necrop inh: -0.3; Runt-SMMHC FRET: -0.5; RanGTP-Impb inh: 0.9; Runt-CBFb FRET: -1.6; Hck Nef HTS: 5.0

How did COc1cc(/C=C2\SC(=O)N(Cc3ccc(Cl)cc3)C2=O)cc([N+](=O)[O-])c1O do in these assays?
L929 necroptosis: -0.2; TNF necrop inh: -6.5; Runt-SMMHC FRET: -15.1; Runt-CBFb FRET: -5.7; Hck Nef HTS: 51.0*; Hck Nef conf: inactive

How did CCCCn1c(=O)c2ccccc2c2ccccc2c1=O do in these assays?
L929 necroptosis: 0.5; TNF necrop inh: -1.8; Runt-SMMHC FRET: -1.0; Runt-CBFb FRET: -0.6; Hck Nef HTS: -1.4

How did Cc1ccc(-c2nc3ccccc3[nH]2)cc1NC(=O)c1sc2cc(Cl)ccc2c1Cl do in these assays?
L929 necroptosis: 1.6; TNF necrop inh: 0.6; Runt-SMMHC FRET: 1.7; RanGTP-Impb inh: 0.5; Runt-CBFb FRET: -3.5; Hck Nef HTS: 73.1*; Hck Nef conf: inactive

How did O=C1/C(=C/c2ccco2)SC(=S)N1c1cccnc1 do in these assays?
L929 necroptosis: -0.5; TNF necrop inh: -1.6; Runt-SMMHC FRET: 2.1; RanGTP-Impb inh: 0.4; Runt-CBFb FRET: 29.3; Hck Nef HTS: 90.4*; Hck Nef conf: inactive

How did CCn1cc(CCCC(=O)NCc2cccc(OC)c2)c2ccccc21 do in these assays?
RanGTP-Impb inh: 6.7

How did Cc1ccc(N2NC(=O)/C(=C/c3ccc(-c4ccc(Cl)c(C(=O)O)c4)o3)C2=O)cc1 do in these assays?
L929 necroptosis: 1.1; TNF necrop inh: 0.7; Runt-SMMHC FRET: -0.3; RanGTP-Impb inh: -0.7; Runt-CBFb FRET: 6.1; Hck Nef HTS: 25.1

What do the screens show for `COc1cc2nc(Cl)nc(N3CCOCC3)c2cc1OC`?
L929 necroptosis: 18.0; TNF necrop inh: 0.4; Runt-SMMHC FRET: 1.6; RanGTP-Impb inh: inconclusive; Hck Nef HTS: 68.7*; Hck Nef conf: inactive

Results for Cc1ccc(N2CCN(C(=O)c3nn(C)c4c3CS(=O)(=O)c3ccccc3-4)CC2)c(C)c1 ?
RanGTP-Impb inh: -1.7

Results for CC(C)[C@H](NC(=O)OCc1ccccc1)C(=O)OCc1cc(=O)oc2cc(O)ccc12 ?
RanGTP-Impb inh: 2.4

What do the screens show for `CC1=N/C(=C/c2ccco2)C(=O)O1`?
L929 necroptosis: 1.8; TNF necrop inh: 0.0; Runt-SMMHC FRET: 4.4; RanGTP-Impb inh: -4.5; Runt-CBFb FRET: 12.5; Hck Nef HTS: 58.5*; Hck Nef conf: inactive

Results for CCOc1cc(/C=N/Nc2nc(-c3cccs3)c(NC(C)=O)s2)ccc1O ?
L929 necroptosis: 3.0; TNF necrop inh: -8.5; Runt-SMMHC FRET: -4.5; RanGTP-Impb inh: 0.9; Runt-CBFb FRET: 30.4; Hck Nef HTS: 28.8

What do the screens show for `COc1ccc([N+](=O)[O-])cc1NC(=O)CSc1nccc(C)n1`?
L929 necroptosis: 2.1; TNF necrop inh: 2.0; Runt-SMMHC FRET: -6.3; RanGTP-Impb inh: -1.8; Runt-CBFb FRET: -0.1; Hck Nef HTS: 9.3

How did Oc1[nH]c2ccccc2c1C=Nc1ccc2c(c1)OCO2 do in these assays?
L929 necroptosis: 74.2; TNF necrop inh: -1.4; Runt-SMMHC FRET: 7.2; RanGTP-Impb inh: -3.2; Runt-CBFb FRET: 9.7; Hck Nef HTS: 51.9*; Hck Nef conf: inactive

What do the screens show for `COCCCn1c(CCC(=O)O)ccc1-c1cccs1`?
L929 necroptosis: 0.0; TNF necrop inh: -0.7; Runt-SMMHC FRET: 125.5*; RanGTP-Impb inh: 54.6*; Runt-CBFb FRET: 22.0; Hck Nef HTS: 14.8

How did CCN1CCCc2cc(CN(CCN3CCOCC3)C(=S)Nc3cc(F)cc(F)c3)ccc21 do in these assays?
L929 necroptosis: 0.5; TNF necrop inh: 0.1; Runt-SMMHC FRET: -1.6; RanGTP-Impb inh: -2.2; Runt-CBFb FRET: -1.6; Hck Nef HTS: 55.2*; Hck Nef conf: inactive

What do the screens show for `CNC(=O)/C(C#N)=C/c1c(N2CCCCCC2)nc2c(C)cccn2c1=O`?
RanGTP-Impb inh: 3.2

Results for CCCCc1nc2cc(C(=O)NCCc3c(C)n[nH]c3C)ccc2o1 ?
RanGTP-Impb inh: -2.8

Results for NC(=O)c1c(NC(=O)Cn2nc(C(=O)O)c3ccccc3c2=O)sc2c1CCC2 ?
L929 necroptosis: -0.4; TNF necrop inh: -0.3; Runt-SMMHC FRET: 0.6; RanGTP-Impb inh: inconclusive; Runt-CBFb FRET: -1.7; Hck Nef HTS: 91.0*; Hck Nef conf: inactive

How did Cc1ccccc1NS(=O)(=O)c1ccc(NS(=O)(=O)c2cccs2)cc1 do in these assays?
RanGTP-Impb inh: 7.3

Screens: PubChem, several laboratories
